KCNK9 inh – blocks the human KCNK9 two-pore domain potassium channel | Q9NPC2 | HEK293 KCNK9, FluxOR thallium flux fluorescence; stronger effect = lower value | B-score at 10 µM | hit rate 1.2% among 310,000 | AID 488922;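 active = ratio B-score over 3 SD below the library mean, with starting fluorescence within 5 SD of its mean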;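 note: negative B-score means less thallium flux so channel inhibition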
Target sequence (Q9NPC2 whole entry, looked up, the tested form may be a part): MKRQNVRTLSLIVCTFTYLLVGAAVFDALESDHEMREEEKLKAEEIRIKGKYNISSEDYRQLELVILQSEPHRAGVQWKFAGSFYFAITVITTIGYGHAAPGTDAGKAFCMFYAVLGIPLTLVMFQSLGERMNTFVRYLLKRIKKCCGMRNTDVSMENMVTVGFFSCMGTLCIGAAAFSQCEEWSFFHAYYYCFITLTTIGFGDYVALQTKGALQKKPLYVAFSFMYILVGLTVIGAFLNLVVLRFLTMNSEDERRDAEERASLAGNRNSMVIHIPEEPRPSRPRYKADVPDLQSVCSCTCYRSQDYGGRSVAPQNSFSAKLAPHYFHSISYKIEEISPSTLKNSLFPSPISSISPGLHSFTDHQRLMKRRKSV
KCC2 mod – modulators of human KCC2 chloride dependent transport; AID 1456; Q9H2X9; KCC2 cells, thallium flux FluoZin-2 fluorescence; B-score of Tl+ flux slope (higher = more flux/activation; lower = inhibition) at 10 µM; hit rate 2.2% among 190,000;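 active = thallium flux slope and its plate-corrected score both differing from the plate sample mean at a set confidence after two filtering rounds, in either direction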;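 note: slope of fluorescence scaled to starting intensity during 10 to 20 s after thallium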
KCNQ1 inh – inhibitors of human KCNQ1 potassium channel; P51787; CHO-K1 KCNQ1, FluxOR thallium flux fluorescence; stronger effect = higher value; B-score at 10 µM; hit rate 1.3% among 310,000;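 active = compounds whose thallium flux B-score, printed positive for inhibition, exceeds three library SD while starting fluorescence stays within three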;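 note: channel opened by potassium depolarization with thallium stimulus after 20 min compound exposure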
hERG rescue – compounds protecting human hERG from proarrhythmic drug block | hit rate 0.51% among 310,000 | activation (rescue from dofetilide block), less the hit threshold, % at 10 µM | CHO-hERG, FluxOR thallium flux, dofetilide IC70 present;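 active = activation above the mean of controls blocked by dofetilide plus 5 SD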;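 note: thallium influx through hERG after potassium depolarization seen as dye fluorescence rise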
KCNQ1 pot – potentiates or activates the human KCNQ1 potassium channel; hit rate 0.35% among 310,000; P51787; B-score at 10 µM; CHO-K1 KCNQ1, thallium flux FluxOR fluorescence; stronger effect = higher value;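 active = fluorescence ratio B-score, a plate-corrected score, at least three library SD, with initial intensity B-score within 5 SD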
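Test system: CHO-K1 cells stably expressing KCNQ1 / Medium: assay buffer / Also added: depolarizing K+/Tl+ stimulus, K2SO4 and Tl2SO4 each 12.5 mM in 5x stock / Incubation: 90 min dye loading and 20 min compound exposure, both at room temperature / Signal: thallium influx via FluxOR fluorescence, kinetic imaging / Evaluation: B score of baseline-normalized fluorescence ratio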
KCNK3 block – human KCNK3 channel inhibition, primary screen. O14649. CHO-KCNK3 thallium flux, FluxOR fluorescence; stronger effect = lower value. B-score at 10 µM. hit rate 0.84% among 340,000;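 active = B-score under library mean minus 4 SD, starting fluorescence ratio at most library mean plus 5 SD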;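 note: more negative B-score means stronger inhibition of thallium flux through KCNK3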
KCNK9 block conf – confirmation of human KCNK9 potassium channel inhibitors; HEK293 KCNK9 cells, FluxOR thallium flux fluorescence; inhibition, % at 10 µM; shares compounds with KCNK9 inh; hit rate 43% among 4,900; AID 492992;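 active = thallium signal inhibited by more than 5 SD of the compound-free buffer control wells, on both duplicate plates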;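 note: 0% = assay buffer control wells without compound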
Kir21 sel – selectivity of KCNK9 modulators against mouse Kir2.1. Kir2.1 cells, FluxOR thallium flux fluorescence. shares compounds with KCNK9 inh. inhibition, % at 10 µM. hit rate 4% among 4,900. AID 492993;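 active = thallium signal drop more than 5 SD beyond the mean of the no-compound control wells, seen in both duplicate plates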;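 note: signal is fluorescence rise after thallium addition divided by baseline fluorescence; plate controls were assay buffer only for no effect and full block by chlorpromazine control for full effect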
KCNK9 uninduced – second counter-screen for KCNK9 modulators: effect in non-induced cells | shares compounds with KCNK9 inh | non-induced KCNK9-HEK293, FluxOR thallium flux | inhibition, % at 10 µM | hit rate 40% among 4,900 | AID 492997;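 active = thallium signal drop beyond 5 SD of the untreated control mean, on both duplicate plates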;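 note: plate controls were buffer only IC0 wells for no effect and SID17386958 at its maximal inhibitory level for full effect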
* marks the source's active call; other numbers are inactive results. Sampled rows, rich in hits. Any-hit rate of the full collection: about 4.1%.

What do the screens show for `CC(C)OC(=O)c1cn(-c2ccccc2)nc1-c1ccc2c(c1)OCCO2`?
KCNK9 inh: inactive; KCNQ1 inh: inactive; hERG rescue: -14.2; KCNQ1 pot: inactive; KCNK3 block: inactive; KCNK9 block conf: inactive; Kir21 sel: inactive; KCNK9 uninduced: inactive

Results for CCN(C(=O)CSc1nc2ccccc2c(=O)n1-c1ccc(C)cc1)C1CCS(=O)(=O)C1 (stereo not drawn) ?
KCNK9 inh: inactive; KCC2 mod: -1.45; KCNQ1 inh: inactive; hERG rescue: -17.2; KCNQ1 pot: inactive; KCNK3 block: inactive

How did OC(COCc1ccccc1)CN1CCN(Cc2ccc3c(c2)OCO3)CC1 (stereo not drawn) do in these assays?
KCNK9 inh: inactive; KCC2 mod: 0.207; KCNQ1 inh: inactive; hERG rescue: -2.1; KCNQ1 pot: inactive; KCNK3 block: inactive

How did COc1ccc(/C=N/Nc2nc(-c3ccc(Cl)cc3)cc(C(F)(F)F)n2)cc1OC do in these assays?
KCNK9 inh: inactive; KCC2 mod: 0.114; KCNQ1 inh: 6*; hERG rescue: -10.0; KCNQ1 pot: inactive; KCNK3 block: inactive; KCNK9 block conf: inactive; Kir21 sel: inactive; KCNK9 uninduced: inactive

Results for CC(=O)c1ccc(NS(=O)(=O)c2ccc([N+](=O)[O-])cc2)cc1 ?
KCNK3 block: inactive

What do the screens show for `C/C(=N\Nc1ccccn1)c1ccc(S(=O)(=O)NCc2ccco2)cc1`?
KCNK9 inh: inactive; KCC2 mod: -0.103; KCNQ1 inh: inactive; hERG rescue: -7.5; KCNQ1 pot: inactive; KCNK3 block: inactive

Results for c1ccc2cc(OCCOCCOc3ccc4ccccc4c3)ccc2c1 ?
KCNK9 inh: inactive; KCC2 mod: 0.893; KCNQ1 inh: inactive; hERG rescue: -11.7; KCNQ1 pot: inactive; KCNK3 block: inactive; KCNK9 block conf: inactive; Kir21 sel: inactive; KCNK9 uninduced: inactive

Results for O=C(NC(=S)Nc1ccc(Cl)cc1)c1cncc(Br)c1 ?
KCNK9 inh: inactive; KCNQ1 inh: inactive; hERG rescue: -2.5; KCNQ1 pot: inactive; KCNK3 block: inactive

Results for Cn1nc(-c2ccccc2)c(-c2nc(-c3ccccc3Cl)no2)c1Cl ?
KCNK9 inh: -10.4*; KCC2 mod: 0.0965; KCNQ1 inh: inactive; hERG rescue: 3.6; KCNQ1 pot: inactive; KCNK3 block: inactive; KCNK9 block conf: 41.0%*; Kir21 sel: inactive; KCNK9 uninduced: 32.0%*

What do the screens show for `CC(=O)Nc1ccc(NC(=O)CC(c2ccccc2)c2ccccc2)cc1`?
KCNK9 inh: inactive; KCNQ1 inh: inactive; hERG rescue: 1.4; KCNQ1 pot: inactive; KCNK3 block: inactive

Results for COc1ccc(NC(=O)c2cccc(Oc3ccc([N+](=O)[O-])cc3Cl)c2)cc1 ?
KCNK9 inh: inactive; KCC2 mod: -0.463; KCNQ1 inh: inactive; hERG rescue: -12.6; KCNQ1 pot: inactive; KCNK3 block: inactive

Results for Cc1cc(OCCN2CCC(Cc3ccccc3)CC2)ccc1[N+](=O)[O-] ?
KCNK9 inh: inactive; KCNQ1 inh: inactive; hERG rescue: -12.8; KCNQ1 pot: inactive; KCNK3 block: inactive; KCNK9 block conf: inactive; Kir21 sel: inactive; KCNK9 uninduced: inactive

Results for CN(C)S(=O)(=O)c1ccc(NC(=O)COc2cccc3c2OC(C)(C)C3)cc1 ?
KCNK3 block: inactive

Assay outcomes (PubChem)
